Read-outs that look alike come from different tables or passages of the source.

We go through three molecules from PMC8791645 (Advanced therapeutics, 2021).

One series relates to M9-ENL1 cells. The experiment in a line: MTT cell viability assay with M9-ENL1 cells. In kind it is cell-based. For orientation: Tetrazolium assays rely on reduction of a dye to a coloured formazan, in cell work by metabolically active cells.
The next series relates to MV411 cells. Nature of the series: alamarBlue cell viability. In kind it is cell-based. For orientation: Resazurin is reduced to fluorescent resorufin, in cell work by metabolically active cells.
The nature of series [1]: Serum stability of MCL analogs. The class given is in vitro ADME, mouse.
Series [2] is described as follows: Drug release from PSMA-b-PS based NPs. As to conditions: for release half-life from NPs: PSMA-b-PS NPs, PBS pH 7.4, 37 °C. In kind it is physicochemical. The method in brief:
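Loaded NPs dialysed (6–8 kDa MWCO) against phosphate-buffered saline, pH 7.4, 37 °C. Aliquots taken at 0, 1, 2, 4, 6, 8, 24, 48 and 72 h, with sink medium replaced at 2, 8, 24 and 48 h. Each aliquot mixed with an equal volume of methanol and analysed by C18 HPLC with 210 nm detection.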

Series [3] in a line: Drug loading capacity in PSMA-b-PS NPs. The class given is physicochemical. As to conditions: mg drug loaded/mg NPs × 100, PSMA-b-PS NPs. The method in brief: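 Test compounds in chloroform (3 mg mL−1) stirred with aqueous NPs at 1:3 drug:NP weight ratio, left uncovered overnight to evaporate solvent (acetone in some runs). Insoluble drug removed by two 4000 rpm spins, and unloaded drug by 100 000 MWCO centrifugal filtration (2000 rpm, 10 min). Quantified by C18 reversed-phase HPLC at 210 nm against methanol standards. LC = mg drug loaded/mg NPs × 100.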

For the molecule `C=C1C(=O)O[C@H]2[C@H]1CCC(C)=C1[C@H](OC(=O)c3ccc(C(F)(F)F)cc3)C[C@@](C)(O)[C@@H]12` [MCL-13], the CC50 was found to be 1.8 ± 1 µM in the series on M9-ENL1 cells and 1.8 ± 0.7 µM in the series with MV411 cells.

As for `C=C1C(=O)O[C@H]2[C@H]1CCC(COC(=O)c1cc(C(F)(F)F)cc(C(F)(F)F)c1)=C1CC[C@@](C)(O)[C@@H]12` [MCL-19], the results for the CC50 in the series on M9-ENL1 cells and in the series on MV411 cells were 4.1 ± 1.1 µM and 1.7 ± 0.9 µM, respectively. Also, in series [1] (free compound, 24 h incubation in both 50% and 100% serum), the hydrolysis was 80–90%. Also, the “degradation half-life in serum” value in series [1] (free drug, 50% serum) was 18 min. The same molecule returned an intact compound in series [1] (free drug, 50% serum, after 8 h of incubation) of 7 ± 2%. Also, in series [2], the “release half-life from NPs” value stood at 540 min. Also, in series [2] (from 0–8 h), the “release rate from NPs” value is 5.7 h⁻¹.

With `C=C1C(=O)O[C@H]2[C@H]1CCC(C)=C1CC[C@@](C)(O)[C@@H]12` [MCL, Micheliolide, reference compound], the CC50 is 15.4 ± 1.1 µM in the series on M9-ENL1 cells (M9-ENL1, 24 h, read-out: LC50 M9-ENL1) and 5.6 ± 2.8 µM in the series with MV411 cells (Homo sapiens, MV4-11, 24 h, read-out: LC50 MV-411). Moreover, in series [3], the “loading capacity (LC)” value is recorded as “≈ 14%”. Besides, in series [2], the “release half-life from NPs” value was 19.8 min.
